What was measured:
Mus musculus [1] = assay: Toxicity in mouse C26 cells xenografted Balb/C mouse assessed as body weight changes at 10 mg/kg, iv dosed every 2 days for 8 days; type: organism-based; parameters: dose 10 mg/kg, route intravenous; details: in vivo
Outline: (§1)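 Xenografts: 5 × 10^6 tumour cells injected sc in right armpit/flank of 5−6-week-old female mice; at 100 mm3 tumour volume, randomized (6 per group) and dosed in vehicle of 2.5% Tween-80 and 2.5% ethanol; body weights and caliper tumour volumes recorded every 2 days, toxicity signs and mortality daily.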

[2] = Cmax in rat at 3 mg/kg, iv; type: ADME, organism-based; parameters: dose 3 mg/kg, route intravenous; details: in vivo
Outline: (§2)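 Rat pharmacokinetics; oral and intravenous dosing, with group sizes of 5, 5 and 4 rats. Parameters derived: systemic clearance, volume of distribution, area under the plasma concentration–time curve, maximum plasma concentration and percent oral bioavailability.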

[3] = Volume of distribution at steady state in rat at 3 mg/kg, iv; type: ADME, organism-based; parameters: dose 3 mg/kg, route intravenous; details: in vivo, read-out: Vdss
[4] = Solubility in PBS solution by nephelometry; type: physicochemical
Outline: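 Maximum soluble concentration in PBS, determined by nephelometry.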

Rattus norvegicus [5] = assay: AUC in rat at 15 mg/kg, po; type: ADME, organism-based, Plasma; parameters: dose 15 mg/kg, route oral; details: in vivo; outline: as §2
Rattus norvegicus [6] = assay: Systemic clearance in rat at 15 mg/kg, po; type: ADME, organism-based; parameters: dose 15 mg/kg, route oral; details: in vivo
[7] = Antitumor activity against human A2780S cells xenografted in Balb/C mouse assessed as tumor mass changes at 10 mg/kg, iv dosed every 2 days for 8 days; type: functional, A2780
Outline: (§3)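 Female Balb/c or athymic nude mice, 5–6 weeks old. 5 × 10^6 cells in HBSS implanted sc in the right flank/armpit. Treatment began at tumor volume 100 mm3, 6 mice per group; vehicle was 2.5% Tween-80 and 2.5% ethanol. Tumor volume (π/6 × L × W²) and body weight measured every 2 days. Inhibition = (1 − treated/control tumor weight) × 100%.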

HepG2 [8] = assay: Antitumor activity against human HepG2 cells xenografted in Balb/C mouse assessed as tumor mass changes at 25 mg/kg, po dosed every 2 days for 11 days; type: functional; outline: as §3
Rattus norvegicus [9] = assay: AUC in rat at 3 mg/kg, iv; type: ADME, organism-based, Plasma; parameters: dose 3 mg/kg, route intravenous; details: in vivo; outline: as §2
Mus musculus [10] = assay: Toxicity in human A2780S cells xenografted Balb/C mouse assessed as mortality level at 10 mg/kg, iv dosed every 2 days for 8 days; type: organism-based, A2780; parameters: dose 10 mg/kg, route intravenous; details: in vivo
Outline: (§4)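 Female Balb/C or athymic nude mice, 5−6 weeks old, implanted sc in the right flank/armpit with 5 × 10^6 cells in HBSS. Once tumors reached 100 mm3, mice were randomized (6 per group) and dosed with vehicle (2.5% Tween-80, 2.5% ethanol) or drug. Toxicity signs and mortality observed daily. Body weight and caliper tumor volume measured every 2 days.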

Mus musculus [11] = assay: Toxicity in human HepG2 cells xenografted Balb/C mouse assessed as mortality level at 25 mg/kg, po dosed every 2 days for 11 days; type: organism-based; parameters: dose 25 mg/kg, route oral; details: in vivo; outline: as §4
[12] = Oral bioavailability in rat at 15 mg/kg; type: ADME, organism-based; details: in vivo
Rattus norvegicus [13] = assay: Systemic clearance in rat at 3 mg/kg, iv; type: ADME, organism-based; parameters: dose 3 mg/kg, route intravenous; details: in vivo
Mus musculus [14] = assay: Toxicity in cisplatin-resistant human […] cells xenografted Balb/C mouse assessed as body weight changes at 10 mg/kg, iv dosed every 2 days for 7 days; type: organism-based, A2780cisR; parameters: dose 10 mg/kg, route intravenous; details: in vivo; outline: as §1
[15] = Toxicity in iv dosed BALB/c mouse; type: organism-based; details: in vivo
Outline: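 Maximum tolerated dose in BALB/c mice (SPF, 18−22 g, 6−8 weeks, half female and half male). Graded doses given intravenously, n = 4 per dose. Survival and adverse effects recorded every other day after dosing. MTD defined as the largest dose given before one death occurs.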

[16] = Antitumor activity against mouse C26 cells xenografted in Balb/C mouse assessed as tumor mass changes at 10 mg/kg, iv dosed every 2 days for 8 days; type: functional; outline: as §3
Mus musculus [17] = assay: Toxicity in human A2780S cells xenografted Balb/C mouse assessed as body weight changes at 10 mg/kg, iv dosed every 2 days for 8 days; type: organism-based, A2780; parameters: dose 10 mg/kg, route intravenous; details: in vivo; outline: as §1
Mus musculus [18] = assay: Toxicity in mouse C26 cells xenografted Balb/C mouse assessed as mortality level at 10 mg/kg, iv dosed every 2 days for 8 days; type: organism-based; parameters: dose 10 mg/kg, route intravenous; details: in vivo; outline: as §4
Mus musculus [19] = assay: Toxicity in cisplatin-resistant human […] cells xenografted Balb/C mouse assessed as mortality level at 10 mg/kg, iv dosed every 2 days for 7 days; type: organism-based, A2780cisR; parameters: dose 10 mg/kg, route intravenous; details: in vivo; outline: as §4
[20] = Antitumor activity against cisplatin-resistant human […] cells xenografted in Balb/C mouse assessed as tumor mass changes at 10 mg/kg, iv dosed every 2 days for 7 days; type: functional, A2780cisR; outline: as §3
Mus musculus [21] = assay: Toxicity in human HepG2 cells xenografted Balb/C mouse assessed as body weight changes at 25 mg/kg, po dosed every 2 days for 11 days; type: organism-based; parameters: dose 25 mg/kg, route oral; details: in vivo; outline: as §1
HepG2 [22] = assay: Antiproliferative activity against human HepG2 cells assessed as inhibition of cell proliferation after 48 hrs by MTT assay; type: functional, cell-based; details: hepg2
Outline: (§5)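 Cells grown at 37 °C in humidified 5% CO2. K562, C26 and HCT lines in RPMI-1640; other lines in DMEM; both media with 10% FBS, penicillin and streptomycin. 1000 cells/well seeded, incubated overnight, then compound at various doses for 48 h. MTT added for 4 h, formazan dissolved in DMSO, absorbance read at 590 nm. IC50 from dose–response curves, mean ± SEM of at least three independent experiments.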

Rattus norvegicus [23] = assay: Volume of distribution at steady state in rat at 15 mg/kg, po; type: ADME, organism-based; parameters: dose 15 mg/kg, route oral; details: in vivo
[24] = Cmax in rat at 15 mg/kg, po; type: ADME, organism-based; parameters: dose 15 mg/kg, route oral; details: in vivo; outline: as §2
Mus musculus [25] = assay: Toxicity in human HepG2 cells xenografted Balb/C mouse assessed as mortality level at 5 mg/kg, iv dosed every 2 days for 11 days; type: organism-based; parameters: dose 5 mg/kg, route intravenous; details: in vivo; outline: as §4
[26] = Antiproliferative activity against adriamycin resistant human MCF7/ADR cells assessed as inhibition of cell proliferation after 48 hrs by MTT assay; type: functional, cell-based; details: NCI/ADR-RES; outline: as §5
Mus musculus [27] = assay: Toxicity in human HepG2 cells xenografted Balb/C mouse assessed as body weight changes at 5 mg/kg, iv dosed every 2 days for 11 days; type: organism-based; parameters: dose 5 mg/kg, route intravenous; details: in vivo; outline: as §1
HepG2 [28] = assay: Antitumor activity against human HepG2 cells xenografted in Balb/C mouse assessed as tumor mass changes at 5 mg/kg, iv dosed every 2 days for 11 days; type: functional; outline: as §3

`COc1ccc(/C=C/C(=O)c2ccc(OC)c3c2OC(C)(C)C=C3)cc1N.Cl` showed an Activity (Mus musculus [1]) of 0.8%, a Cmax [2] of 1510 ng/mL and a Vd [3] of 31 L/kg. For the same molecule, the solubility kinetic [4] was 64 µg/mL, the AUC (Rattus norvegicus [5]) was 2260 ng·h/mL and the CL (Rattus norvegicus [6]) was 7.4 L/h/kg. The Activity [7] was 61%, the Activity (HepG2 [8]) was 78% and the AUC (Rattus norvegicus [9]) was 973 ng·h/mL. The Activity (Mus musculus [10]) was “Non-toxic”, the Activity (Mus musculus [11]) was “Non-toxic” and the bioavailability [12] was 47%. It also gave a CL (Rattus norvegicus [13]) of 3 L/h/kg, an Activity (Mus musculus [14]) of 1% and an MTD [15] of 250 mg/kg. For the same molecule, the Activity [16] was 86%, the Activity (Mus musculus [17]) was -2.5% and the Activity (Mus musculus [18]) was “Non-toxic”. The Activity (Mus musculus [19]) was “Non-toxic”, the Activity [20] was 51% and the Activity (Mus musculus [21]) was 7.6%. The IC50 (HepG2 [22]) was 9 nM, the Vdss (Rattus norvegicus [23]) was 47 L/kg and the Cmax [24] was 0.449 µg/mL.

For `COc1cccc2c1C(=O)c1c(O)c3c(c(O)c1C2=O)C[C@@](O)(C(=O)CO)C[C@@H]3O[C@H]1C[C@H](N)[C@H](O)[C@H](C)O1.Cl` [DOXORUBICIN HYDROCHLORIDE], the Activity (Mus musculus [25]) was “Non-toxic”, the IC50 [26] was 5.3 µM and the Activity (Mus musculus [27]) was 0.5%. It also gave an Activity (HepG2 [28]) of 61%.

From ChEMBL document CHEMBL3351994, “Synthesis and biological evaluation of novel millepachine derivatives as a new class of tubulin polymerization inhibitors” (J Med Chem, 2014)
